According to ChEMBL document CHEMBL1144181, “Achiral oligoamines as versatile tool for the development of aspartic protease inhibitors” (Bioorg Med Chem, 2008):

Columns and labels:
Protease = Protease (Human immunodeficiency virus 1, UniProt Q9YQ12); assay: Inhibition of recombinant HIV1 protease expressed in Escherichia coli by fluorescence technique
[1] = Inhibition of Plasmodium recombinant plasmepsin-2 expressed in Escherichia coli by fluorescence technique
Outline: (§1)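 The recombinant enzyme was expressed in E. coli and purified. It was assayed at room temperature in 100 mM NaAc, pH 4.5, with 1 mg/mL BSA and 4% final DMSO. The substrate was Abz-Thr-Ile-Nle-(p-NO2-Phe)-Gln-Arg-NH2, read by fluorescence increase (ex 337, em 410 nm). IC50 came from nonlinear regression of vi/v0 versus inhibitor concentration, and Ki = IC50/[1+(S/Km)].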

[2] = Inhibition of Plasmodium recombinant plasmepsin-4 expressed in Escherichia coli by fluorescence technique; outline: as §1
Renin = molecular target: T1, Renin (Homo sapiens, UniProt P00797); assay: Inhibition of recombinant renin by fluorescence technique
T1 sequence (P00797 whole entry): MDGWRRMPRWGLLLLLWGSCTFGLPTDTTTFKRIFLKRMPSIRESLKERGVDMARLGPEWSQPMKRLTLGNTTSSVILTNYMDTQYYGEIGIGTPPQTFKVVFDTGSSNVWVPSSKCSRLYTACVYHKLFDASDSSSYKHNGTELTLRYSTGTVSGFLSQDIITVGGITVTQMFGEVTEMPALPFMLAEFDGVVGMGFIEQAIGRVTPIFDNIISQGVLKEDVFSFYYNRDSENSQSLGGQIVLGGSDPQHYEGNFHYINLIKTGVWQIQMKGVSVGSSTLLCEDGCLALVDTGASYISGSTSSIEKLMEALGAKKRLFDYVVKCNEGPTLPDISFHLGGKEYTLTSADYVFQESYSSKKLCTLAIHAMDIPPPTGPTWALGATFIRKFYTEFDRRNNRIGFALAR

Beta-secretase 1 = Beta-secretase 1 (Homo sapiens, UniProt P56817); assay: Inhibition of recombinant beta secretase 1 by fluorescence technique
[3] = Inhibition of pig pepsin by fluorescence technique; parameters: species or system Sus scrofa

Protease, sequence (Q9YQ12 whole entry): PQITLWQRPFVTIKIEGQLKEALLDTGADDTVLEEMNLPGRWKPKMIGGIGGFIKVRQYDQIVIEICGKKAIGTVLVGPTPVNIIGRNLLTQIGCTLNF
Beta-secretase 1, sequence (P56817 whole entry): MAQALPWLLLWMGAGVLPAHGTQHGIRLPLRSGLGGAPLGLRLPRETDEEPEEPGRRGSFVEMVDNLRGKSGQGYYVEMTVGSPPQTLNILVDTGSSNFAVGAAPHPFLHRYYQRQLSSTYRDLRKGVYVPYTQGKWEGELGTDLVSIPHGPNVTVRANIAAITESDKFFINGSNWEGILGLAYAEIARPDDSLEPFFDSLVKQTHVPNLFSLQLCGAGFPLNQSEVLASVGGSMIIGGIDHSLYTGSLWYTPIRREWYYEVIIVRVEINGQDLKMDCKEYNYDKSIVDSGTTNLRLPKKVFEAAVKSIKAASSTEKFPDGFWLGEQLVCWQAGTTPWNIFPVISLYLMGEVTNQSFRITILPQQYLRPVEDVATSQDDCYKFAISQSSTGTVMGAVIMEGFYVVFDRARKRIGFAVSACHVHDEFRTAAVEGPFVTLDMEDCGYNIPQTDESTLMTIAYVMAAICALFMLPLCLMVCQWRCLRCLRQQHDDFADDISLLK

| SMILES | IC50 (Protease) [µM] | Ki [1] [µM] | Ki [2] [µM] | IC50 (Renin) [µM] | IC50 (Beta-secretase 1) [µM] | IC50 [3] [µM] | Ki (Protease) [µM] | Ki (Beta-secretase 1) [µM] | Ki [3] [µM] | Ki (Renin) [µM] |
| --- | --- | --- | --- | --- | --- | --- | --- | --- | --- | --- |
| Nc1ccc(S(=O)(=O)N(CCCNCCN(Cc2ccccc2)S(=O)(=O)c2ccc(N)cc2)Cc2ccccc2)cc1 | > 250 | 22 | 7.5 | > 250 | > 250 | > 250 |  |  |  |  |
| CC(C)CN(C[C@@H](O)[C@H](Cc1ccccc1)NC(=O)O[C@H]1CCOC1)S(=O)(=O)c1ccc(N)cc1 |  |  |  |  |  |  | 0.9 |  |  |  |
| Nc1ccc(S(=O)(=O)N(CCCNCCCN(Cc2ccccc2)S(=O)(=O)c2ccc(N)cc2)Cc2ccccc2)cc1 | > 250 | 2.8 | 20 | > 250 |  |  |  | 64 | 4 |  |
| O=C(Cc1ccccc1)N(CCCNCCCN(Cc1ccccc1)C(=O)Cc1ccccc1)Cc1ccccc1 | > 250 | 120 | 170 |  | > 250 | > 250 |  |  |  | 16 |
| CC(C)CN(CCNCCN(CC(C)C)S(=O)(=O)c1ccc(N)cc1)S(=O)(=O)c1ccc(N)cc1 |  | 6.8 | 56 | > 250 | > 250 |  |  |  | 4.8 |  |
| O=S(=O)(c1ccccc1)N(CCCNCCCN(Cc1ccccc1)S(=O)(=O)c1ccccc1)Cc1ccccc1 | > 250 | 21 | 42 | > 250 |  | > 250 |  | 150 |  |  |
| CC(C)CN(CCNCCN(CC(C)C)S(=O)(=O)c1ccccc1)S(=O)(=O)c1ccccc1 |  | 23 | 87 | > 250 | > 250 |  | 10 |  | 4.5 |  |
| O=S(=O)(c1ccccc1)N(CCCNCCN(Cc1ccccc1)S(=O)(=O)c1ccccc1)Cc1ccccc1 |  | 18 | 17 | > 250 | > 250 |  | 14 |  | 15 |  |
| Nc1ccc(S(=O)(=O)N(CCNCCN(Cc2ccccc2)S(=O)(=O)c2ccc(N)cc2)Cc2ccccc2)cc1 |  | 4.2 | 7.5 | > 250 | > 250 |  |  |  | 3.9 |  |
| O=C(Cc1ccccc1)N(CCCNCCN(Cc1ccccc1)C(=O)Cc1ccccc1)Cc1ccccc1 | > 250 | 63 | 56 | > 250 | > 250 | > 250 |  |  |  |  |
| O=S(=O)(c1ccccc1)N(CCNCCN(Cc1ccccc1)S(=O)(=O)c1ccccc1)Cc1ccccc1 |  | 7 | 36 | > 250 | > 250 |  | 3.8 |  | 5.7 |  |
| O=C(Cc1ccccc1)N(CCNCCN(Cc1ccccc1)C(=O)Cc1ccccc1)Cc1ccccc1 | > 250 | 91 | 98 |  | > 250 | > 250 |  |  |  | 5.7 |
